What was measured:
Format in all cases: functional
[1] = system: HCC 2998; experiment: Anticancer activity against human HCC2998 cells assessed as cell growth promotion at 10^-5 M after 48 hrs by SRB assay relative to control
[2] = system: SNB-19; experiment: Anticancer activity against human SNB19 cells assessed as cell growth promotion at 10^-5 M after 48 hrs by SRB assay relative to control
[3] = system: ACHN; experiment: Anticancer activity against human ACHN cells assessed as cell growth promotion at 10^-5 M after 48 hrs by SRB assay relative to control
[4] = system: OVCAR-8; experiment: Anticancer activity against human OVCAR8 cells assessed as cell growth promotion at 10^-5 M after 48 hrs by SRB assay relative to control
[5] = system: M14; experiment: Anticancer activity against human M14 cells assessed as cell growth promotion at 10^-5 M after 48 hrs by SRB assay relative to control
[6] = system: RXF 393; experiment: Anticancer activity against human RXF393 cells assessed as cell growth promotion at 10^-5 M after 48 hrs by SRB assay relative to control
[7] = system: CAKI-1; experiment: Anticancer activity against human Caki1 cells assessed as cell growth promotion at 10^-5 M after 48 hrs by SRB assay relative to control
[8] = system: Malme-3M; experiment: Anticancer activity against human MALME-3M cells assessed as cell growth promotion at 10^-5 M after 48 hrs by SRB assay relative to control
[9] = system: SK-MEL-28; experiment: Anticancer activity against human SK-MEL-28 cells assessed as cell growth promotion at 10^-5 M after 48 hrs by SRB assay relative to control
[10] = system: 786-0; experiment: Anticancer activity against human 786-0 cells assessed as cell growth promotion at 10^-5 M after 48 hrs by SRB assay relative to control
[11] = system: HL-60(TB); experiment: Anticancer activity against human HL-60(TB) cells assessed as cell growth promotion at 10^-5 M after 48 hrs by SRB assay relative to control
In short: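 NCI-60 single-dose screen: compound at 10^-5 M, 48 h at 37 °C, 5% CO2; cells grown in RPMI 1640 with 5% FBS and 2 mM L-glutamine, pre-incubated 24 h before dosing. Adherent cells fixed with cold TCA; endpoint is sulforhodamine B protein staining. Percent growth of treated cells is reported relative to untreated control.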

[12] = system: EKVX; experiment: Anticancer activity against human EKVX cells assessed as cell growth promotion at 10^-5 M after 48 hrs by SRB assay relative to control
[13] = Anticancer activity against human […] cells assessed as cell growth promotion at 10^-5 M after 48 hrs by SRB assay relative to control
[14] = system: OVCAR-5; experiment: Anticancer activity against human OVCAR5 cells assessed as cell growth promotion at 10^-5 M after 48 hrs by SRB assay relative to control
[15] = system: SF-295; experiment: Anticancer activity against human SF295 cells assessed as cell growth promotion at 10^-5 M after 48 hrs by SRB assay relative to control
[16] = system: COLO 205; experiment: Anticancer activity against human COLO205 cells assessed as cell growth promotion at 10^-5 M after 48 hrs by SRB assay relative to control
[17] = system: NCI-H322M; experiment: Anticancer activity against human NCI-H322M cells assessed as cell growth promotion at 10^-5 M after 48 hrs by SRB assay relative to control
[18] = system: K562; experiment: Anticancer activity against human K562 cells assessed as cell growth promotion at 10^-5 M after 48 hrs by SRB assay relative to control
[19] = system: UACC-62; experiment: Anticancer activity against human UACC62 cells assessed as cell growth promotion at 10^-5 M after 48 hrs by SRB assay relative to control
[20] = system: IGROV-1; experiment: Anticancer activity against human IGROV1 cells assessed as cell growth promotion at 10^-5 M after 48 hrs by SRB assay relative to control
[21] = system: CCRF-CEM; experiment: Anticancer activity against human CCRF-CEM cells assessed as cell growth promotion at 10^-5 M after 48 hrs by SRB assay relative to control
[22] = system: U-251; experiment: Anticancer activity against human U251 cells assessed as cell growth promotion at 10^-5 M after 48 hrs by SRB assay relative to control
[23] = system: SN12C; experiment: Anticancer activity against human SN12C cells assessed as cell growth promotion at 10^-5 M after 48 hrs by SRB assay relative to control
[24] = system: A549; experiment: Anticancer activity against human A549 cells assessed as cell growth promotion at 10^-5 M after 48 hrs by SRB assay relative to control
[25] = system: UO-31; experiment: Anticancer activity against human UO31 cells assessed as cell growth promotion at 10^-5 M after 48 hrs by SRB assay relative to control
[26] = system: SR; experiment: Anticancer activity against human SR cells assessed as cell growth promotion at 10^-5 M after 48 hrs by SRB assay relative to control
[27] = system: MDA-MB-435; experiment: Anticancer activity against human MDA-MB-435 cells assessed as cell growth promotion at 10^-5 M after 48 hrs by SRB assay relative to control
[28] = system: PC-3; experiment: Anticancer activity against human PC3 cells assessed as cell growth promotion at 10^-5 M after 48 hrs by SRB assay relative to control
[29] = system: TK-10; experiment: Anticancer activity against human TK10 cells assessed as cell growth promotion at 10^-5 M after 48 hrs by SRB assay relative to control
[30] = system: NCI/ADR-RES; experiment: Anticancer activity against human NCI/ADR-RES cells assessed as cell growth promotion at 10^-5 M after 48 hrs by SRB assay relative to control
[31] = system: SF-539; experiment: Anticancer activity against human SF539 cells assessed as cell growth promotion at 10^-5 M after 48 hrs by SRB assay relative to control
[32] = system: MCF7; experiment: Anticancer activity against human MCF7 cells assessed as cell growth promotion at 10^-5 M after 48 hrs by SRB assay relative to control
[33] = system: MDA-MB-468; experiment: Anticancer activity against human MDA-MB-468 cells assessed as cell growth promotion at 10^-5 M after 48 hrs by SRB assay relative to control
[34] = system: UACC-257; experiment: Anticancer activity against human UACC257 cells assessed as cell growth promotion at 10^-5 M after 48 hrs by SRB assay relative to control
[35] = system: LOX IMVI; experiment: Anticancer activity against human LOXIMVI cells assessed as cell growth promotion at 10^-5 M after 48 hrs by SRB assay relative to control
[36] = system: HCT-15; experiment: Anticancer activity against human HCT15 cells assessed as cell growth promotion at 10^-5 M after 48 hrs by SRB assay relative to control
[37] = system: HOP-62; experiment: Anticancer activity against human HOP62 cells assessed as cell growth promotion at 10^-5 M after 48 hrs by SRB assay relative to control
[38] = system: SF-268; experiment: Anticancer activity against human SF268 cells assessed as cell growth promotion at 10^-5 M after 48 hrs by SRB assay relative to control
[39] = system: SK-MEL-5; experiment: Anticancer activity against human SK-MEL-5 cells assessed as cell growth promotion at 10^-5 M after 48 hrs by SRB assay relative to control
[40] = system: OVCAR-3; experiment: Anticancer activity against human OVCAR3 cells assessed as cell growth promotion at 10^-5 M after 48 hrs by SRB assay relative to control
[41] = system: NCI-H23; experiment: Anticancer activity against human NCI-H23 cells assessed as cell growth promotion at 10^-5 M after 48 hrs by SRB assay relative to control
[42] = system: HCT-116; experiment: Anticancer activity against human HCT116 cells assessed as cell growth promotion at 10^-5 M after 48 hrs by SRB assay relative to control
[43] = system: KM12; experiment: Anticancer activity against human KM12 cells assessed as cell growth promotion at 10^-5 M after 48 hrs by SRB assay relative to control
[44] = system: MOLT-4; experiment: Anticancer activity against human MOLT4 cells assessed as cell growth promotion at 10^-5 M after 48 hrs by SRB assay relative to control
[45] = system: MDA-MB-231; experiment: Anticancer activity against human MDA-MB-231 cells assessed as cell growth promotion at 10^-5 M after 48 hrs by SRB assay relative to control
[46] = system: NCI-H226; experiment: Anticancer activity against human NCI-H226 cells assessed as cell growth promotion at 10^-5 M after 48 hrs by SRB assay relative to control
[47] = system: DU-145; experiment: Anticancer activity against human DU145 cells assessed as cell growth promotion at 10^-5 M after 48 hrs by SRB assay relative to control
[48] = system: HT-29; experiment: Anticancer activity against human HT-29 cells assessed as cell growth promotion at 10^-5 M after 48 hrs by SRB assay relative to control

Compound `Brc1cccc(/C=C/c2nc3ccccc3nc2SCc2nc3ccccc3[nH]2)c1` has an Activity [1] of 99.44%, an Activity [2] of 94.19% and an Activity [3] of 102%. The Activity [4] was 97.32%, the Activity [5] was 102% and the Activity [6] was 105%. The Activity [7] was 69.32%, the Activity [8] was 86.98% and the Activity [9] was 86.57%. For the same compound, the Activity [10] was 95.67%, the Activity [11] was 96.53% and the Activity [12] was 79.01%. The Activity [13] was 108%, the Activity [14] was 94.9% and the Activity [15] was 100%. For the same compound, the Activity [16] was 119%, the Activity [17] was 95.01% and the Activity [18] was 79.2%. It also gave an Activity [19] of 79.86%, an Activity [20] of 101% and an Activity [21] of 99.77%. The Activity [22] was 90.27%, the Activity [23] was 88.36% and the Activity [24] was 100%. It also gave an Activity [25] of 63.7%, an Activity [26] of 97.29% and an Activity [27] of 90.95%. The Activity [28] was 125%, the Activity [29] was 103% and the Activity [30] was 89.75%. It also gave an Activity [31] of 101%, an Activity [32] of 61.74% and an Activity [33] of 101%. For the same compound, the Activity [34] was 93.79%, the Activity [35] was 91.83% and the Activity [36] was 101%. For the same compound, the Activity [37] was 97.73%, the Activity [38] was 94.82% and the Activity [39] was 96.24%. For the same compound, the Activity [40] was 92.52%, the Activity [41] was 93.86% and the Activity [42] was 78.83%. The Activity [43] was 90.27%, the Activity [44] was 84.4% and the Activity [45] was 93.29%. It also gave an Activity [46] of 96.35%, an Activity [47] of 97.76% and an Activity [48] of 94.19%.

— ChEMBL document CHEMBL1781959, “Synthesis and in vitro antitumor activity of substituted quinazoline and quinoxaline derivatives: search for anticancer agent” (Eur J Med Chem, 2011)
